{
  "source": "ChEMBL document CHEMBL1126933",
  "about": "“Syntheses and biological activities of potent potassium channel openers derived from (+/-)-2-oxo-1-pyridin-3-yl-cyclohexanecarbothioic acid methylamide: new potassium channel openers” (1993)",
  "data": [
    {"organism": "Rattus norvegicus", "test": "In vitro relaxation of de-endothelialized rat aortic strips toned with 20 mM KCl", "assay_type": "functional", "conditions": "Aorta", "in_short": "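Rat aortic rings cut into transverse strips, endothelium removed by gentle rubbing. Strips held in Krebs bicarbonate buffer at 37 °C, gassed with 95% O2/5% CO2, isometric tension recorded. Equilibrated 90 min at 2 g resting tension, then contracted with 20 mmol KCl. At maximal contraction, relaxation measured by cumulative concentration-response, each next concentration added once the previous one reached maximal effect.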", "units": {"IC90": "nM"}, "values": [
      {"smiles": "C/N=C(/S)[C@@]1(c2cccnc2)CCCC[C@@H]1CCNC(=O)Cc1ccccc1", "IC90": 300},
      {"smiles": "C/N=C(/S)C1(c2cccnc2)CCCC/C1=C\\CO", "note": "(centres undefined)", "IC90": 10000},
      {"smiles": "C/N=C(/S)C1(c2cccnc2)CCCC/C1=C\\COc1ccc([N+](=O)[O-])cc1", "note": "(centres undefined)", "IC90": 100},
      {"smiles": "C/N=C(/S)C1(c2cccnc2)CCCC/C1=C\\CSc1ccccc1", "note": "(centres undefined)", "IC90": 3},
      {"smiles": "C/N=C(/S)C1(c2cccnc2)CCCC/C1=C\\C#N", "note": "(centres undefined)", "IC90": 10000},
      {"smiles": "C/N=C(/S)[C@@]1(c2cccnc2)CCCC[C@@H]1CCNC(=O)c1ccc(F)cc1", "IC90": 500},
      {"smiles": "C/N=C(/S)[C@@]1(c2cccnc2)CCCC[C@@H]1CCOC(=O)c1ccccc1", "IC90": 30},
      {"smiles": "C/N=C(/S)C1(c2cccnc2)CCCC/C1=C\\COc1ccccc1", "note": "(centres undefined)", "IC90": 65},
      {"smiles": "C/N=C(/S)[C@@]1(c2cccnc2)CCCC[C@@H]1CCOC(C)=O", "IC90": 30},
      {"smiles": "C/N=C(/S)[C@@]1(c2cccnc2)CCCC[C@@H]1CCNS(=O)(=O)c1ccc(Cl)cc1", "IC90": 30},
      {"smiles": "CNC(=S)[C@@]1(c2cccnc2)CCCC[S+]1[O-]", "note": "(some centres undefined)", "IC90": 400},
      {"smiles": "C/N=C(/S)[C@@]1(c2cccnc2)CCCC[C@@H]1CCNS(=O)(=O)c1cccs1", "IC90": 1},
      {"smiles": "C/N=C(/S)[C@@]1(c2cccnc2)CCCC[C@@H]1CCNC(=O)C(C)C", "IC90": 300},
      {"smiles": "C/N=C(/S)[C@@]1(c2cccnc2)CCCC[C@@H]1CCNC(=O)c1ccccc1", "IC90": 300},
      {"smiles": "C/N=C(/S)C1(c2cccnc2)CCCCC1=O", "note": "(centres undefined)", "IC90": 800},
      {"smiles": "C/N=C(/S)[C@@]1(c2cccnc2)CCCC[C@@H]1CCNS(=O)(=O)c1ccccc1", "IC90": 0.3},
      {"smiles": "C/N=C(/S)[C@@]1(c2cccnc2)CCCC[C@@H]1CCN1C(=O)COCC1=O", "IC90": 100},
      {"smiles": "C/N=C(/S)[C@@]1(c2cccnc2)CCCC[C@@H]1CCNS(=O)(=O)c1ccc(F)cc1", "IC90": 7},
      {"smiles": "C/N=C(/S)C1(c2cccnc2)CCCC/C1=C\\C=N\\OCc1ccc(F)cc1", "note": "(centres undefined)", "IC90": 100},
      {"smiles": "C/N=C(/S)C1(c2cccnc2)CCCC/C1=C\\C=N\\OCC(O)CO", "note": "(centres undefined)", "IC90": 3000},
      {"smiles": "C/N=C(/S)[C@@]1(c2cccnc2)CCCC[C@@H]1CCO", "IC90": 1700},
      {"smiles": "C/N=C(/S)[C@@]1(c2cccnc2)CCCC[C@@H]1CCNS(=O)(=O)c1cccnc1", "IC90": 3},
      {"smiles": "C/N=C(/S)[C@@]1(c2cccnc2)CCCC[C@@H]1CCNS(=O)(=O)c1ccc(F)c(F)c1", "IC90": 10},
      {"smiles": "C/N=C(/S)[C@@]1(c2cccnc2)CCCC[C@@H]1CCNc1ccccc1", "IC90": 3},
      {"smiles": "C/N=C(/S)[C@@]1(c2cccnc2)CCCC[C@@H]1CC#N", "IC90": 300},
      {"smiles": "C/N=C(/S)[C@@]1(c2cccnc2)CCCC[C@@H]1CCN", "IC90": 10000},
      {"smiles": "C/N=C(/S)[C@@]1(c2cccnc2)CCCC[C@@H]1CCNC(C)=O", "IC90": 130},
      {"smiles": "C/N=C(/S)[C@@]1(c2cccnc2)CCCC[C@@H]1C/C=C/c1ccc(F)cc1", "IC90": 10},
      {"smiles": "C/N=C(/S)[C@@]1(c2cccnc2)CCCC[C@@H]1CCOC(=O)c1ccc(F)cc1", "IC90": 100},
      {"smiles": "C/N=C(/S)[C@@]1(c2cccnc2)CCCC[C@@H]1C/C=C/c1ccccc1", "IC90": 100},
      {"smiles": "CNC(=S)[C@@]1(c2cccnc2)CCCC[C@@H]1CCNS(=O)(=O)c1ccc(OC)cc1", "IC90": 300},
      {"smiles": "C/N=C(/S)[C@@]1(c2cccnc2)CCCC[C@@H]1CCNS(C)(=O)=O", "IC90": 170},
      {"smiles": "C/N=C(/S)[C@@]1(c2cccnc2)CCCC[C@@H]1CCNS(=O)(=O)c1ccc([N+](=O)[O-])cc1", "IC90": 300},
      {"smiles": "C/N=C(/S)C1(c2cccnc2)CCCC/C1=C\\C=O", "note": "(centres undefined)", "IC90": 8000},
      {"smiles": "C/N=C(/NCC[C@H]1CCCC[C@@]1(/C(S)=N\\C)c1cccnc1)NS(=O)(=O)c1ccccc1", "IC90": 300},
      {"smiles": "C/N=C(/NCC[C@H]1CCCC[C@@]1(/C(S)=N\\C)c1cccnc1)NS(C)(=O)=O", "IC90": 30},
      {"smiles": "C/N=C(/S)[C@@]1(c2cccnc2)CCCC[C@@H]1C/C=N/OCc1ccccc1", "IC90": 30},
      {"smiles": "CNC(=S)[C@@]1(c2cccnc2)CCCC[C@@H]1CC(=O)OC", "IC90": 300},
      {"smiles": "C/N=C(/S)C1(c2cccnc2)CCCC/C1=C\\COc1ccc(O)cc1", "note": "(centres undefined)", "IC90": 300}
    ]}
  ]
}
